These results are taken from ChEMBL document CHEMBL4028905, “A Unique Approach to Design Potent and Selective Cyclic Adenosine Monophosphate Response Element Binding Protein, Binding Protein (CBP) Inhibitors” (J Med Chem, 2017).

The IC50 is the concentration that gives 50% inhibition. Usually EC50 stands for the concentration at which the effect is half-maximal.

One data set is filed under the species Homo sapiens. The experiment in a line: Selectivity ratio of IC50 for His tagged recombinant BRD4 bromodomain 1 (unknown origin) to IC50 for His tagged recombinant CBP (unknown origin).
In data set [1] the target is Bromodomain-containing protein 4 (Homo sapiens, UniProt O60885). Put plainly: Inhibition of His tagged recombinant BRD4 bromodomain 1 (unknown origin) by TR-FRET assay. In a few lines:
(§1)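 Recombinant His-tagged bromodomains purified by Ni affinity, tag removed with thrombin, checked by mass spectrometry. Assay is TR-FRET competition against a biotinylated small-molecule ligand. Normalized inhibition vs concentration fit to 4-parameter Hill equation; […] for optimization.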
(TR-FRET usually uses a lanthanide donor and a delayed reading to cut background.)

A further data set deals with CREB-binding protein (Homo sapiens, UniProt Q92793). The experiment in a line: Inhibition of His tagged recombinant CBP (unknown origin) by TR-FRET assay. In a few lines: as §1
The nature of data set [2]: Intrinsic clearance in mouse liver microsomes at 1 uM in presence of NADPH by LC-MS/MS analysis. The format is ADME, microsome. To be noted: read-out: CLH. Background: Microsomes from liver hold many membrane-bound enzymes, among them those of drug oxidation.
Data set [3] in a line: Intrinsic clearance in human liver microsomes at 1 uM in presence of NADPH by LC-MS/MS analysis. The format is ADME, microsome. To be noted: read-out: CLH.
The target of data set [4] is CREB-binding protein/Histone acetyltransferase p300 (Homo sapiens, UniProt Q09472+Q92793). The experiment in a line: Inhibition of P300/CBP in human MV4-11 cells assessed as reduction in MYC expression after 4 hrs by luminescence based assay. The class given is cell-based. The method, boiled down:
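MV-4-11 cells plated at 10,000 per well in RPMI1640 with 10% FBS and 2 mM L-glutamine. Compounds added in DMSO at a final 0.1% and incubated 4 h at 37 °C before MYC expression read-out; EC50 derived.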

The nature of data set [5]: Intrinsic clearance in rat liver microsomes at 1 uM in presence of NADPH by LC-MS/MS analysis. The format is ADME, microsome. The settings on record: read-out: CLH.

Sequence of CREB-binding protein (Q92793 whole entry): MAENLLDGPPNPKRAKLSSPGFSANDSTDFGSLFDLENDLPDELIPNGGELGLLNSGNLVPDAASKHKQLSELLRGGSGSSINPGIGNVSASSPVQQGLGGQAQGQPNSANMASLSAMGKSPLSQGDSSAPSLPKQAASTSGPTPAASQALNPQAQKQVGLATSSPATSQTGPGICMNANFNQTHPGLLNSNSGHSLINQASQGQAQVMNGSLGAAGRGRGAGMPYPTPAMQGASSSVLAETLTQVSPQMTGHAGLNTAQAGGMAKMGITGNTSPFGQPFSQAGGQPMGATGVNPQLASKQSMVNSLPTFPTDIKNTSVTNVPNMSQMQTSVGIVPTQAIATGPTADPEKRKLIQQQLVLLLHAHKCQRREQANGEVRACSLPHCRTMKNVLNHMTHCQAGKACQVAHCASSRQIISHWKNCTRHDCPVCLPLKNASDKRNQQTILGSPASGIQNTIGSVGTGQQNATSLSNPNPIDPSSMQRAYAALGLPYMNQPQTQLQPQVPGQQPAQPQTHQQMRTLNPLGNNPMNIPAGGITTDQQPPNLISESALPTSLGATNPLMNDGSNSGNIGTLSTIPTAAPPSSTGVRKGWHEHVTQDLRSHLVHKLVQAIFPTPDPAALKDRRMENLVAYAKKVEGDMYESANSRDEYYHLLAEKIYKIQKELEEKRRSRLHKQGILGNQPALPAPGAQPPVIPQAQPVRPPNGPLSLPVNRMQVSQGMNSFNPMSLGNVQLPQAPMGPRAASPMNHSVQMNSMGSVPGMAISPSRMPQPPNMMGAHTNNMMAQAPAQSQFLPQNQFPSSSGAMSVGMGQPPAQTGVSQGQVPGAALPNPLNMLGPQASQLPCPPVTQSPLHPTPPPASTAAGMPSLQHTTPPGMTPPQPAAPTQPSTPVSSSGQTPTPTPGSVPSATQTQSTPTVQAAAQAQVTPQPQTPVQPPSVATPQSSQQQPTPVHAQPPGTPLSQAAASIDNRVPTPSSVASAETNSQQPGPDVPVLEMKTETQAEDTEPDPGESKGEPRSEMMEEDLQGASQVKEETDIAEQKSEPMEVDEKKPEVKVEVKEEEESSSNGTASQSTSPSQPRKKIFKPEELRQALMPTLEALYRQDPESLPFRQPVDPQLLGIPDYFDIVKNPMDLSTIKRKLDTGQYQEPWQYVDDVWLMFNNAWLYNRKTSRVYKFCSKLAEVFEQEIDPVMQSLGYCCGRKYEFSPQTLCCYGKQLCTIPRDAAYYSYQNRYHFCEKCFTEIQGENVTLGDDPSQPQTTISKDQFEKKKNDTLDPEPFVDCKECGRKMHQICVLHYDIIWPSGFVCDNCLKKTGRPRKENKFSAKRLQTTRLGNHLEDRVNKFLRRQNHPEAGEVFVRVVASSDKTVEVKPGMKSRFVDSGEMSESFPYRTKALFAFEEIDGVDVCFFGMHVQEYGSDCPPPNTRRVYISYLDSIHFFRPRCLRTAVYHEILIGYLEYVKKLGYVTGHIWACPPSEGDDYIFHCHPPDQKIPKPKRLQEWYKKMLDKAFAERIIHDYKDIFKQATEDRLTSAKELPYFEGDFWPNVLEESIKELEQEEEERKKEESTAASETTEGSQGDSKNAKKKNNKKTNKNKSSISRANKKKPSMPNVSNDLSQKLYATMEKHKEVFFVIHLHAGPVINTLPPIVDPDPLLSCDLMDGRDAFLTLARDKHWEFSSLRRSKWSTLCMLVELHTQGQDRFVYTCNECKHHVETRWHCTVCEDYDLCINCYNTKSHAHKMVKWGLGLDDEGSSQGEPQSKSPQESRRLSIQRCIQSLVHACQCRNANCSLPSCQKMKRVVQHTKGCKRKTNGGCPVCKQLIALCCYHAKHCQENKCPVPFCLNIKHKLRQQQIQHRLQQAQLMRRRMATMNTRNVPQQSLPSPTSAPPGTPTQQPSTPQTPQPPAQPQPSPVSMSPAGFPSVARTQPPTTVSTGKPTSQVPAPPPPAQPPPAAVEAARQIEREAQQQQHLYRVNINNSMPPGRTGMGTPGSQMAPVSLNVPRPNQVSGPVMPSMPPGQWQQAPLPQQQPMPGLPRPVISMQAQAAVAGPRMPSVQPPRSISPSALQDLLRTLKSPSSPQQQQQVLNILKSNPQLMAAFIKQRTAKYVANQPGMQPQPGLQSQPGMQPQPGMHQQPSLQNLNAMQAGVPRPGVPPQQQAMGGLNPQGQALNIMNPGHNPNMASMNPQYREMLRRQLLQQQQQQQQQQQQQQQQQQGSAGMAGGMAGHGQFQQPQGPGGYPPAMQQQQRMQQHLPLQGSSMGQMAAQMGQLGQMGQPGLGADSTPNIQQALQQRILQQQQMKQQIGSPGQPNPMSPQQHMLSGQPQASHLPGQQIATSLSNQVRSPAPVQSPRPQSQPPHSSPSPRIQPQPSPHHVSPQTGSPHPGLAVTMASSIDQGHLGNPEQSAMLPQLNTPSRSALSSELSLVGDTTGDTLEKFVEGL

Turning to `CCC(=O)N1CCOc2c(cc(-c3ccc(OC)c(OC)c3)cc2OC[C@H]2CCCN(C)C2)C1`, in the data set listed under Homo sapiens, the Ratio IC50 worked out at 34.
Turning to `COc1cccc2c1N(CCCNC(=O)c1cccc3c1N[C@H](C)C(=O)N3)CCC2`, the concentration for half-maximal inhibition (IC50) in data set [1] is 13 µM. The Ratio IC50 in the data set listed under Homo sapiens amounted to 22.
As to `CNC(=O)Nc1cc(OC)cc(NC(=O)NS(=O)(=O)c2cc(C)c(CCOC)s2)n1`, the half-inhibitory concentration (IC50) at CREB-binding protein was 0.27 µM; in data set [1], above 20 µM. Further, the Ratio IC50 in the data set filed under Homo sapiens is above 74.
Consider `CCC(=O)N1CCCc2cc(NS(=O)(=O)c3ccc(F)cc3C)ccc21`, for which the half-inhibitory concentration (IC50) came out at 3 µM at CREB-binding protein and 74 µM in data set [1]. In addition, in the data set listed under Homo sapiens, the Ratio IC50 was 25.
`CNC(=O)c1cnn2c(C3CCCN3)ccnc12` (configuration not stated): the figures for the IC50 (at CREB-binding protein; in data set [1]) were 32 µM and above 84 µM, respectively. For the same molecule, the Ratio IC50 in the data set listed under Homo sapiens is above 2.6.
With `Cn1cc(-c2cc3c(cc2C(F)F)N(c2cc(N4CCOCC4)c4c(c2)n(C)c(=O)n4C)CCC3)cn1`, the CLint scaled at 1 µM in data set [2] stood at 48 mL/min/kg; in data set [3], 15 mL/min/kg; in data set [5] it was 23 mL/min/kg. In addition, the IC50 turned out to be 0.0036 µM at CREB-binding protein and 1.1 µM in data set [1]. Further, the Ratio IC50 in the data set filed under Homo sapiens amounted to 310. In data set [4], the half-maximal effective concentration (EC50) is 0.012 µM.
Consider `CNC(=O)c1c[nH]c2cnc(N3CCCc4cc(-c5cnn(C)c5)c(C(F)F)cc43)cc12`, for which the CLint scaled at 1 µM in data set [2] is 39 mL/min/kg; in data set [3], 6.9 mL/min/kg; in data set [5], 17 mL/min/kg. In addition, the IC50 in data set [1] stood at 3.9 µM. In addition, the Ratio IC50 in the data set filed under Homo sapiens was 780. Also, the EC50 in data set [4] came to 0.36 µM.
On to `CNC(=O)c1cnn2ccc(N3CCCc4cc(-c5cnn(C)c5)c(C(F)F)cc43)nc12`, for which the concentration for half-maximal inhibition (IC50) was 1.4 µM on CREB-binding protein and above 20 µM in data set [1]. In addition, the Ratio IC50 in the data set listed under Homo sapiens is above 14.
Regarding `Cn1cc(-c2cc3c(cc2C(F)F)N(c2ccc4c(c2)n(C)c(=O)n4C)CCC3)cn1`, the CLint scaled at 1 µM in data set [2] was determined as 61 mL/min/kg; in data set [3], 16 mL/min/kg; in data set [5] it was 38 mL/min/kg. The results for the 50% inhibitory concentration (IC50) (at CREB-binding protein; in data set [1]) were 0.02 µM and 4.1 µM, respectively. Besides, the Ratio IC50 in the data set filed under Homo sapiens stood at 210. In data set [4], the concentration giving a half-maximal response (EC50) came out at 1 µM.
In the case of `CN1C(=O)CCc2ccc(N3CCCc4cc(-c5cnn(C)c5)c(C(F)F)cc43)cc21`, the results for the IC50 (on CREB-binding protein; in data set [1]) were 0.038 µM and above 20 µM, respectively. Also, the Ratio IC50 in the data set listed under Homo sapiens is above 530.
Regarding `C[C@@H]1CC(=O)Nc2cccc(-c3ccc4c(c3)c(-c3cnn(C)c3)nn4C)c2N1`, in the data set listed under Homo sapiens, the Ratio IC50 was 370.
With `CNC(=O)Nc1cc(OC)cc(N2CCCc3cc(-c4cnn(C)c4)c(C(F)F)cc32)n1`, the IC50 in data set [1] was above 20 µM. Further, the Ratio IC50 in the data set listed under Homo sapiens is above 170.
Take `CNC(=O)N1CCOc2ccc(N3CCCc4cc(-c5cnn(C)c5)c(C(F)F)cc43)cc2C1`: the concentration for half-maximal inhibition (IC50) on CREB-binding protein turned out to be 0.013 µM; in data set [1], 7.4 µM. Also, in the data set listed under Homo sapiens, the Ratio IC50 came to 570.
On the same counts, the results for `CC(=O)N1CCCc2cc(N3CCCc4cc(-c5cnn(C)c5)c(C(F)F)cc43)ccc21` are 0.45 µM, 6.9 µM and above 15.
The like results for `CC(=O)N1CCc2c(cc(-c3cccc(Cl)c3)c(=O)n2CC2CC2)C1` were, in that order, 0.54 µM, 52 µM and 96.
For `Cn1cc(-c2cc3c(cc2C(F)F)N(c2ccc4sc(=O)n(C)c4c2)CCC3)cn1`, the CLint scaled at 1 µM in data set [2] is 71 mL/min/kg; in data set [3], 17 mL/min/kg; in data set [5] it was 39 mL/min/kg. Moreover, the IC50 in data set [1] was found to be 18 µM.
For `CNC(=O)c1ccc2nccc(N3CCCc4cc(-c5cnn(C)c5)c(C(F)F)cc43)c2c1`, the IC50 in data set [1] is above 20 µM. Moreover, the Ratio IC50 in the data set filed under Homo sapiens is above 590.
In the case of `CCOC(=O)c1cnc2ccc(C(=O)OC)cc2c1Nc1cccc(C(=O)O)c1`, the figures for the IC50 (on CREB-binding protein; in data set [1]) were 0.23 µM and above 20 µM, respectively. Further, the Ratio IC50 in the data set listed under Homo sapiens was above 87.
Regarding `CC(=O)N1CCc2c(cc(N3CCCc4cc(-c5cnn(C)c5)c(C(F)F)cc43)c(=O)n2C)C1`, the 50% inhibitory concentration (IC50) in data set [1] was above 20 µM. Moreover, the Ratio IC50 in the data set filed under Homo sapiens is above 430.
Take `C[C@H]1Nc2c(cccc2N2CCCc3cc(-c4cnn(C)c4)c(C(F)F)cc32)NC1=O`: the IC50 in data set [1] was above 20 µM.
